Values joined by “and” are separate entries in the source; they are usually repeats but may differ in a detail not shown here. Equal entries are not always repeated.
System: Fibroblast
Experiment: Multiplex assay against human fibroblast
Format: toxicity, cell-based
Settings: number of replicates 2
In short: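 Live cells carried four stains from seeding: Hoechst33342, BioTracker Green Microtubule Cytoskeleton Dye, MitoTracker Red and Annexin V Alexa Fluor 680. They were imaged on a CQ1 microscope at 37°C and 5% CO2 after compound addition. Using CellPathfinder machine-learning gating, cells were split into Hoechst high-intensity objects or normal cells, normal cells into healthy, pyknosed or fragmented nuclei, and pyknosed cells into mitotic or apoptotic; tubulin, mitochondrial-mass and membrane-permeability phenotypes are per cents of healthy-nucleus cells.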

[1] = 12 h, 1 µM, compound concentration 1 uM
[2] = 12 h, 10 µM, compound concentration 10 uM
[3] = 24 h, 1 µM, compound concentration 1 uM
[4] = 24 h, 10 µM, compound concentration 10 uM
[5] = 48 h, 1 µM, compound concentration 1 uM
[6] = 48 h, 10 µM, compound concentration 10 uM

CN1CCCN(C(=O)c2cccc(-c3ccc(/C=C4/C(=O)Nc5ccc(Cl)cc54)o3)c2)CC1
Population Apoptotic (%) [1]: 43% and 41% | Population Fragmented Nuclei (%) [1]: 4% and 3% | Population Healthy Nuclei (%) [1]: 79% and 72% | Population Hoechst High Intensity Objects (%) [1]: 0% | Population Membrane Permeable-Phenotype (%) [1]: 4% and 1% | Population Mitochondria Different-Phenotype (%) [1]: 2% | Population Mitotic Cells (%) [1]: 56% and 58% | Population Normal (%) [1]: 100% | Population Pyknosed Nuclei (%) [1]: 16% and 24% | Population Tubulin-Different-Phenotype (%) [1]: 20% | Total Cell Count [1]: 283 and 162 | Population Apoptotic (%) [2]: 39% and 56% | Population Fragmented Nuclei (%) [2]: 3% and 1% | Population Healthy Nuclei (%) [2]: 8% and 3% | Population Hoechst High Intensity Objects (%) [2]: 0% | Population Mitochondria Different-Phenotype (%) [2]: 7% and 0% | Population Mitotic Cells (%) [2]: 60% and 44% | Population Normal (%) [2]: 99% and 100% | Population Pyknosed Nuclei (%) [2]: 88% and 95% | Population Tubulin-Different-Phenotype (%) [2]: 61% and 100% | Total Cell Count [2]: 156 and 131 | Population Apoptotic (%) [3]: 48% and 54% | Population Fragmented Nuclei (%) [3]: 4% | Population Healthy Nuclei (%) [3]: 83% and 75% | Population Hoechst High Intensity Objects (%) [3]: 0% | Population Membrane Permeable-Phenotype (%) [3]: 5% and 3% | Population Mitochondria Different-Phenotype (%) [3]: 3% and 8% | Population Mitotic Cells (%) [3]: 51% and 45% | Population Normal (%) [3]: 100% | Population Pyknosed Nuclei (%) [3]: 12% and 20% | Population Tubulin-Different-Phenotype (%) [3]: 25% | Total Cell Count [3]: 271 and 164 | Population Apoptotic (%) [4]: 75% and 57% | Population Fragmented Nuclei (%) [4]: 4% and 7% | Population Healthy Nuclei (%) [4]: 17% and 13% | Population Hoechst High Intensity Objects (%) [4]: 0% | Population Membrane Permeable-Phenotype (%) [4]: 65% and 52% | Population Mitochondria Different-Phenotype (%) [4]: 4% and 0% | Population Mitotic Cells (%) [4]: 24% and 42% | Population Normal (%) [4]: 100% | Population Pyknosed Nuclei (%) [4]: 78% | Population Tubulin-Different-Phenotype (%) [4]: 34% and 30% | Total Cell Count [4]: 135 and 165 | Population Apoptotic (%) [5]: 62% and 80% | Population Fragmented Nuclei (%) [5]: 8% and 7% | Population Healthy Nuclei (%) [5]: 81% and 78% | Population Hoechst High Intensity Objects (%) [5]: 0% | Population Membrane Permeable-Phenotype (%) [5]: 4% and 8% | Population Mitochondria Different-Phenotype (%) [5]: 1% | Population Mitotic Cells (%) [5]: 37% and 19% | Population Normal (%) [5]: 100% and 99% | Population Pyknosed Nuclei (%) [5]: 10% and 13% | Population Tubulin-Different-Phenotype (%) [5]: 20% and 17% | Total Cell Count [5]: 269 and 155 | Population Apoptotic (%) [6]: 88% and 71% | Population Fragmented Nuclei (%) [6]: 20% and 37% | Population Healthy Nuclei (%) [6]: 26% and 18% | Population Hoechst High Intensity Objects (%) [6]: 0% | Population Membrane Permeable-Phenotype (%) [6]: 50% and 30% | Population Mitochondria Different-Phenotype (%) [6]: 0% | Population Mitotic Cells (%) [6]: 11% and 28% | Population Normal (%) [6]: 100% | Population Pyknosed Nuclei (%) [6]: 52% and 43% | Population Tubulin-Different-Phenotype (%) [6]: 46% and 27% | Total Cell Count [6]: 120 and 174

CCN1CCN(Cc2ccc(C(=O)Nc3ccc(C)c(Oc4ccc5c(c4)CC(=O)N5)c3)cc2C(F)(F)F)CC1.Cl.Cl
Population Apoptotic (%) [1]: 32% and 37% | Population Fragmented Nuclei (%) [1]: 14% and 13% | Population Healthy Nuclei (%) [1]: 59% and 62% | Population Hoechst High Intensity Objects (%) [1]: 0% | Population Membrane Permeable-Phenotype (%) [1]: 2% and 6% | Population Mitochondria Different-Phenotype (%) [1]: 2% and 1% | Population Mitotic Cells (%) [1]: 67% and 62% | Population Normal (%) [1]: 100% and 99% | Population Pyknosed Nuclei (%) [1]: 25% and 23% | Population Tubulin-Different-Phenotype (%) [1]: 27% | Total Cell Count [1]: 230 and 264 | Population Apoptotic (%) [2]: 47% and 35% | Population Fragmented Nuclei (%) [2]: 22% and 13% | Population Healthy Nuclei (%) [2]: 58% and 61% | Population Hoechst High Intensity Objects (%) [2]: 0% | Population Membrane Permeable-Phenotype (%) [2]: 8% | Population Mitochondria Different-Phenotype (%) [2]: 11% and 14% | Population Mitotic Cells (%) [2]: 52% and 64% | Population Normal (%) [2]: 99% and 100% | Population Pyknosed Nuclei (%) [2]: 18% and 25% | Population Tubulin-Different-Phenotype (%) [2]: 78% and 73% | Total Cell Count [2]: 298 and 282 | Population Apoptotic (%) [3]: 47% and 46% | Population Fragmented Nuclei (%) [3]: 21% and 16% | Population Healthy Nuclei (%) [3]: 61% and 59% | Population Hoechst High Intensity Objects (%) [3]: 0% | Population Membrane Permeable-Phenotype (%) [3]: 3% and 1% | Population Mitochondria Different-Phenotype (%) [3]: 2% and 4% | Population Mitotic Cells (%) [3]: 52% and 53% | Population Normal (%) [3]: 99% and 100% | Population Pyknosed Nuclei (%) [3]: 17% and 23% | Population Tubulin-Different-Phenotype (%) [3]: 28% and 20% | Total Cell Count [3]: 278 and 269 | Population Apoptotic (%) [4]: 59% and 68% | Population Fragmented Nuclei (%) [4]: 15% and 7% | Population Healthy Nuclei (%) [4]: 57% and 51% | Population Hoechst High Intensity Objects (%) [4]: 0% and 1% | Population Membrane Permeable-Phenotype (%) [4]: 8% and 5% | Population Mitochondria Different-Phenotype (%) [4]: 27% and 45% | Population Mitotic Cells (%) [4]: 40% and 31% | Population Normal (%) [4]: 99% and 98% | Population Pyknosed Nuclei (%) [4]: 26% and 40% | Population Tubulin-Different-Phenotype (%) [4]: 89% and 78% | Total Cell Count [4]: 258 and 216 | Population Apoptotic (%) [5]: 88% and 73% | Population Fragmented Nuclei (%) [5]: 23% and 20% | Population Healthy Nuclei (%) [5]: 67% and 61% | Population Hoechst High Intensity Objects (%) [5]: 0% | Population Membrane Permeable-Phenotype (%) [5]: 4% and 6% | Population Mitochondria Different-Phenotype (%) [5]: 4% and 5% | Population Mitotic Cells (%) [5]: 12% and 26% | Population Normal (%) [5]: 100% and 99% | Population Pyknosed Nuclei (%) [5]: 8% and 18% | Population Tubulin-Different-Phenotype (%) [5]: 28% and 27% | Total Cell Count [5]: 282 and 246 | Population Apoptotic (%) [6]: 89% and 92% | Population Fragmented Nuclei (%) [6]: 9% and 18% | Population Healthy Nuclei (%) [6]: 44% and 41% | Population Hoechst High Intensity Objects (%) [6]: 1% and 2% | Population Membrane Permeable-Phenotype (%) [6]: 13% and 12% | Population Mitochondria Different-Phenotype (%) [6]: 48% and 61% | Population Mitotic Cells (%) [6]: 10% and 7% | Population Normal (%) [6]: 98% and 97% | Population Pyknosed Nuclei (%) [6]: 46% and 39% | Population Tubulin-Different-Phenotype (%) [6]: 78% and 93% | Total Cell Count [6]: 190 and 197

CCCNc1ccc2ncc(-c3ccncc3)n2n1
Population Apoptotic (%) [1]: 30% and 34% | Population Fragmented Nuclei (%) [1]: 4% and 14% | Population Healthy Nuclei (%) [1]: 65% and 63% | Population Hoechst High Intensity Objects (%) [1]: 0% | Population Membrane Permeable-Phenotype (%) [1]: 14% and 6% | Population Mitochondria Different-Phenotype (%) [1]: 0% | Population Mitotic Cells (%) [1]: 69% and 65% | Population Normal (%) [1]: 100% | Population Pyknosed Nuclei (%) [1]: 29% and 21% | Population Tubulin-Different-Phenotype (%) [1]: 18% and 9% | Total Cell Count [1]: 144 and 202 | Population Apoptotic (%) [2]: 51% and 53% | Population Fragmented Nuclei (%) [2]: 12% and 10% | Population Healthy Nuclei (%) [2]: 70% and 75% | Population Hoechst High Intensity Objects (%) [2]: 0% | Population Membrane Permeable-Phenotype (%) [2]: 4% and 3% | Population Mitochondria Different-Phenotype (%) [2]: 5% and 1% | Population Mitotic Cells (%) [2]: 48% and 46% | Population Normal (%) [2]: 100% | Population Pyknosed Nuclei (%) [2]: 17% and 13% | Population Tubulin-Different-Phenotype (%) [2]: 27% and 17% | Total Cell Count [2]: 157 and 204 | Population Apoptotic (%) [3]: 38% and 42% | Population Fragmented Nuclei (%) [3]: 9% and 14% | Population Healthy Nuclei (%) [3]: 61% and 63% | Population Hoechst High Intensity Objects (%) [3]: 0% | Population Membrane Permeable-Phenotype (%) [3]: 9% and 8% | Population Mitochondria Different-Phenotype (%) [3]: 2% and 1% | Population Mitotic Cells (%) [3]: 61% and 57% | Population Normal (%) [3]: 100% | Population Pyknosed Nuclei (%) [3]: 29% and 21% | Population Tubulin-Different-Phenotype (%) [3]: 25% and 13% | Total Cell Count [3]: 143 and 193 | Population Apoptotic (%) [4]: 75% and 65% | Population Fragmented Nuclei (%) [4]: 18% and 15% | Population Healthy Nuclei (%) [4]: 65% and 68% | Population Hoechst High Intensity Objects (%) [4]: 0% | Population Membrane Permeable-Phenotype (%) [4]: 5% and 3% | Population Mitochondria Different-Phenotype (%) [4]: 8% and 7% | Population Mitotic Cells (%) [4]: 25% and 34% | Population Normal (%) [4]: 99% and 100% | Population Pyknosed Nuclei (%) [4]: 16% | Population Tubulin-Different-Phenotype (%) [4]: 33% and 30% | Total Cell Count [4]: 151 and 200 | Population Apoptotic (%) [5]: 55% and 59% | Population Fragmented Nuclei (%) [5]: 14% and 20% | Population Healthy Nuclei (%) [5]: 57% and 59% | Population Hoechst High Intensity Objects (%) [5]: 0% | Population Membrane Permeable-Phenotype (%) [5]: 15% and 8% | Population Mitochondria Different-Phenotype (%) [5]: 1% and 0% | Population Mitotic Cells (%) [5]: 44% and 40% | Population Normal (%) [5]: 100% and 99% | Population Pyknosed Nuclei (%) [5]: 28% and 19% | Total Cell Count [5]: 150 and 228 | Population Apoptotic (%) [6]: 61% and 80% | Population Fragmented Nuclei (%) [6]: 14% and 13% | Population Healthy Nuclei (%) [6]: 60% and 61% | Population Hoechst High Intensity Objects (%) [6]: 0% | Population Membrane Permeable-Phenotype (%) [6]: 11% and 4% | Population Mitochondria Different-Phenotype (%) [6]: 6% and 5% | Population Mitotic Cells (%) [6]: 38% and 20% | Population Normal (%) [6]: 99% | Population Pyknosed Nuclei (%) [6]: 24% and 25% | Population Tubulin-Different-Phenotype (%) [6]: 45% and 33% | Total Cell Count [6]: 149 and 198

From ChEMBL document CHEMBL5303300, “EUbOPEN Chemogenomics Library - Multiplex” (2023)
